# OXTR ag: human OXTR agonists, primary screen, fluorescence, CHO-OTR cells, Fluo-8 calcium | activation, % at 3 µM | hit rate 0.32% among 320,000 | Fluo-8 calcium fluorescence; normalized: DMSO 0%, oxytocin 100% | AID 2435, 2010;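 active = activation above the mean of all tested compounds plus 3 SD, cutoff set per screening run, cut at about 20% in these data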;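 note: peak over basal fluorescence ratio from a 100 s FLIPR kinetic read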
# V1aR counter: agonists of human V1a receptor, primary screen, counter-screen for OXTR agonist project, fluorescence, CHO-V1R cells; Vasopressin V1a receptor (Homo sapiens), P37288; Fluo-8 calcium fluorescence, agonist mode; 0% DMSO, 100% 3 nM vasopressin; activation, % at 3 µM; hit rate 0.25% among 320,000; AID 2797, 2010;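 active = activation above the mean activation of all tested compounds plus 3 SD, per screening run, cut at about 20% in these data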;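 note: signal is peak over basal fluorescence ratio across a 100 second FLIPR read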
# TRPML3 ag: human TRPML3 channel agonists, primary screen, cell-based, HEK293 TRPML3-YFP, Fluo-8 calcium fluorescence, 3 µM; 100% = the carbachol control signal; Mucolipin-3 (Homo sapiens), Q8TDD5; activation, % at 3 µM; hit rate 0.29% among 220,000;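 active = activation above its plate's cutoff, the mean activation of the plate's test wells plus 3 SD, cut at about 12% in these data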;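 note: 0% = DMSO only wells and 100% = carbachol wells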
# Target sequence (Q8TDD5 whole entry, looked up): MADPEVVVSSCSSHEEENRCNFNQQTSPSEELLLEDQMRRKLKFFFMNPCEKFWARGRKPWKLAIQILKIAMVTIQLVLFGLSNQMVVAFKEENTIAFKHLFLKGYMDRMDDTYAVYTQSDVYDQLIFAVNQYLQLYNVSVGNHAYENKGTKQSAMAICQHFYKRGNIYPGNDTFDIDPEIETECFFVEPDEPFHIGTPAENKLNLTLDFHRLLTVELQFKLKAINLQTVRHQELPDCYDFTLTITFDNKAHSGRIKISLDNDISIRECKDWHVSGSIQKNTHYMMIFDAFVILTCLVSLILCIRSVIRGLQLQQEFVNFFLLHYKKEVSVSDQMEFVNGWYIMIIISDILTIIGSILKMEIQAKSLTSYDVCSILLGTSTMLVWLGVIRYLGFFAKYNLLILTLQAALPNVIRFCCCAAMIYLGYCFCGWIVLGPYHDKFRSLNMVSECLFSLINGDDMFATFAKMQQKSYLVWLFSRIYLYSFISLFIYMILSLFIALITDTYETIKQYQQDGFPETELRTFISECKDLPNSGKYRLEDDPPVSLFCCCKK
#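 Test system: TRPML3-YFP stable HEK293 cells. Doses: single point at 3 µM. Incubation: dye loading 1 h 37 °C then 30 min ambient, 125 s read. Signal: Fluo-8 calcium dye fluorescence, ex 470-495, em 515-575 nm. Measure: percent activation from peak-to-basal fluorescence ratio, scaled between DMSO and carbachol.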
# OXTR potentiator: human OXTR potentiators, primary screen, fluorescence, CHO-OTR cells, Fluo-8 calcium | hit rate 0.061% among 320,000 | Fluo-8 calcium fluorescence, potentiator mode; 0% = oxytocin EC15, 100% = EC100 | AID 2445, 2010 | activation, % at 3 µM;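 active = activation above that plate's cutoff, the mean activation of tested compounds plus 3 SD, cut at about 6.6% in these data, passing the limit was not always enough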;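 note: 100% uses oxytocin at 75 nM as the full agonist control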
#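 Measured by – Fluo-8 calcium dye fluorescence · Test system – human OTR in CHO cells · Dosing – one concentration, 3.0 µM compound · Controls – EC15 oxytocin alone as 0%, 75 nM oxytocin as 100% · Evaluation – normalized max/min fluorescence ratio, % activation · Timing – 6 min pre-incubation, 100 s read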
# TRPN1 ag: zebrafish TRPN1 channel agonists, primary screen, cell-based, HEK293, calcium fluorescence. transient receptor potential cation channel N1 (TRPN1/NompC), Danio rerio. HEK293 zebrafish TRPN1-YFP, Fluo-8 calcium fluorescence; 100% = response to 87 µM carbachol. activation, % at 3 µM. hit rate 0.18% among 220,000. AID 1424, 2008;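 active = activation above its plate's cutoff, the mean activation of test wells on that plate plus 3 SD, cut at about 19% in these data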;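 note: 0% = DMSO alone and 100% = 87 µM carbachol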
#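 Material – zebrafish TRPN1-YFP in HEK293 cells · Doses – 3 µM single point · Schedule – dye 1 h 37 °C plus 30 min RT · Signal – Fluo-8 calcium fluorescence, excitation 470-495 nm, emission 515-575 nm · Read-out – % activation versus carbachol response · Control set – carbachol high, DMSO low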
# * hit, by the source's call; · = no result given. An excerpt weighted towards active compounds, which were near 0.55% of everything screened.
SMILES,OXTR ag,V1aR counter,TRPML3 ag,OXTR potentiator,TRPN1 ag
Cc1cc(C)cc(N(CC(=O)N2CCC(C)CC2)S(=O)(=O)c2ccccc2)c1,-2.3,-1.5,8.3,-7.0,-1.7
OCCNCc1c(OCc2ccc(Cl)cc2)ccc2ccccc12,29.9*,29.6*,·,-19.8,·
C#CCCOC(=O)N1C2=NC(C(=O)OC)=C(C(=O)OC)[C@@H]3N(C)c4ccccc4[C@]23C[C@H]1CO,-0.1,-1.2,·,-1.8,·
Cc1ccc(NC(=O)Nc2cccc([N+](=O)[O-])c2)cc1F,15.9,7.9,12.1*,-12.8,23.0*
CCOC(=O)c1nc(C)n(-c2ccc([N+](=O)[O-])cc2)n1,0.2,0.9,0.7,-3.4,-0.1
O=C(Cn1nnc(-c2ccccc2NC(=O)c2ccccc2F)n1)NC1CCCC1,46.7*,49.0*,-0.1,1.2,0.6
Cc1ccc(NS(=O)(=O)c2ccc(C(=O)N3CC(C)OC(C)C3)cc2)cc1 (stereo not given),41.0*,37.4*,·,-17.4,·
COc1ccccc1-c1cc(C(=O)NC2CCN(C)CC2)c2ccc(Cl)c(C)c2n1,20.4*,12.3,·,-3.3,·
O=C(NCc1cccnc1)NC(=O)c1ccc(Cl)cc1,1.2,4.0,·,-8.4,·
COc1ccc(C2SCCN2C(=S)Nc2cccc(C(F)(F)F)c2)cc1 (stereo not given),39.0*,22.0*,2.6,-14.2,6.2
CCc1ccc(NC(=O)C2(c3ccccc3)CC2(Cl)Cl)cc1 (stereo not given),25.4*,30.4*,5.5,-25.1,13.6
COc1cc(/C=C2\SC(=S)N(C(C(=O)O)c3ccccc3)C2=O)ccc1O (stereo not given),33.1*,49.0*,27.1*,-11.6,40.3*
N#C/C(=N\Nc1ccccc1)C(N)=S,5.3,7.5,2.4,-11.9,4.8
N#C/C(=N\Nc1ccc(Cl)cc1)C(N)=S,17.2,13.4,15.9*,-18.3,25.1*
CCN(CC)c1ccc(C2Nc3cccc4cccc(c34)N2)c(O)c1,32.0*,0.5,-0.6,0.8,0.0
O=S(=O)(Nc1nc2ccccc2nc1Nc1cccc(S(=O)(=O)N2CCCCC2)c1)c1ccccc1,15.0,11.3,1.4,-18.2,4.2
Cc1ccc(NC(=O)CSC2=C(C#N)C(c3ccco3)CC(=O)N2)cc1 (stereo not given),0.9,1.9,0.6,-13.7,1.9
C[C@@H]1CN([C@H](C)CO)C(=O)c2cc(NC(=O)Nc3ccc(C(F)(F)F)cc3)ccc2O[C@H]1CN(C)S(=O)(=O)c1cccs1,2.2,2.0,·,-5.9,·
Cc1n[nH]c(C)c1N1C(=O)c2cccc3c(N4CCCCCC4)ccc(c23)C1=O,146.1*,150.5*,86.0*,-24.1,125.4*
Cc1ccc(C2C(C(=O)c3cccs3)=C(O)C(=O)N2c2nnc(C)s2)cc1 (stereo not given),8.4,13.3,22.0*,0.3,42.3*
COc1cc(-c2n[nH]c(=S)n2/N=C/c2cccn2C)cc(OC)c1OC,72.5*,51.1*,34.6*,-21.6,64.2*
CC(=O)Nc1ccc(NC(=O)C(C)OC(=O)c2cccc(S(=O)(=O)N3CCCCCC3)c2)cc1 (stereo not given),-0.8,0.6,·,-4.9,·
CC1=CC(=O)C=C(C)C1=NOS(=O)(=O)c1ccccc1,·,·,6.7,·,4.2
Cc1ccc(N/N=C(\C#N)C(N)=S)cc1C,17.1,14.4,13.3*,-32.9,24.2*
O=c1nc(N2CCCC2)nc(N2CCCC2)[nH]1,-0.7,-0.2,·,1.9,·
SMILES,OXTR ag,V1aR counter,TRPML3 ag,OXTR potentiator,TRPN1 ag
COc1cc(/C=C2/SC(=S)N(Cc3ccccc3)C2=O)ccc1O,27.6*,36.3*,·,-4.8,·
O=[N+]([O-])c1ccc(C2=NN(c3ccccc3)C(c3ccco3)C2)cc1 (stereo not given),·,·,12.0*,·,24.1*
CC(C)CSC1=NSC2=NC(=O)/C(=C\c3coc4ccccc4c3=O)C(=N)N12,120.8*,43.2*,12.9*,-21.4,21.4*
O=C(c1ccc([N+](=O)[O-])cc1)N(Cc1ccc(Br)cc1)N1C(=O)CCCC1=O,2.0,1.3,95.3*,-7.2,46.6*
CC1CCN(c2ccc3c(c2)S(=O)(=O)c2cccc(C(=O)NC4CCCCC4)c2C3=O)CC1,13.8,9.2,·,-7.5,·
CCC(ONc1ccccc1C(F)(F)F)(C(=O)NN(C)C)c1ccccc1 (stereo not given),-0.9,-1.1,·,-6.7,·
O=C1CC(=O)Nc2cc(S(=O)(=O)Nc3cccc(C(F)(F)F)c3)ccc2N1,0.5,0.2,·,0.6,·
CC1(C)CSC(=NCc2ccccc2)N1C(=O)c1cccc([N+](=O)[O-])c1,9.9,6.7,14.7*,-11.5,39.8*
N#C/C(=C(/O)C(Cl)(Cl)Cl)c1nc2ccccc2[nH]1,14.8,13.0,4.7,-7.8,19.8*
CCN(CC)c1ccc2cc(-c3nc(-c4ccc(OC)cc4)cs3)c(=O)oc2c1,453.8*,296.6*,66.6*,-20.8,64.0*
C=CCOc1ccc(CN(C)c2ccc(S(=O)(=O)N3CCN(C)CC3)cc2[N+](=O)[O-])cc1,12.2,12.0,·,-10.6,·
CCCN(CC(=O)Nc1ccccc1C)C(=O)Cc1coc2cc(C)ccc12,-1.8,-0.7,·,-7.6,·
NC(=O)c1sc(-c2ccsc2)cc1NS(=O)(=O)c1ccc(C(F)(F)F)cc1,8.1,3.8,-0.3,-13.7,-1.7
Nc1c(C(=O)c2ccc(Cl)cc2)sc2nsc(SCCN3CCOCC3)c12,4.6,5.1,10.9,-7.8,23.1*
CCOc1ccc(NS(=O)(=O)c2ccc(C(=O)NCc3ccccn3)cc2)cc1,30.9*,26.9*,·,-18.8,·
COc1ccc(Cc2nnc(NC(=O)Nc3ccc(C)cc3)s2)cc1OC,-1.2,0.5,·,-7.1,·
CCOC(=O)C1CN(S(=O)(=O)c2ccccc2)CCN1S(=O)(=O)c1ccccc1 (stereo not given),-0.7,-0.1,2.1,-5.6,-0.4
Cc1ccc(NC(=O)CCNS(=O)(=O)c2ccc3[nH]c(=O)oc3c2)cc1C,-0.2,0.8,·,-3.7,·
CCN(CC)c1ccc2cc(-c3nc4ccccc4[nH]3)c(=O)oc2c1,322.8*,287.7*,54.5*,-13.5,128.2*
COc1ccc(Cc2nnc(NC(=O)CSc3ccc(C)cc3)s2)cc1OC,56.9*,77.3*,1.8,-27.9,10.1
CN(C)c1ccc(/C=C/C(=O)c2ccc3c(c2)OCO3)cc1,75.1*,77.0*,·,-11.9,·
Nc1c(C(=O)c2ccccc2)sc2nsc(SCCN3CCCC3)c12,2.5,1.4,12.7*,-2.8,26.2*
CCc1nc(SCc2ccc(OCC(C)C)cc2)n[nH]1,6.8,6.0,·,-16.3,·
